From ChEMBL document CHEMBL1154279, “Cytotoxic compounds from the stems of Cinnamomum tenuifolium” (J Nat Prod, 2009) come the findings set out here.

In general, IC50 refers to the concentration that inhibits the measured activity by half. Higher therefore signals lower potency.

The structures appear in SMILES notation.

One test has as its system LNCaP. The test can be described thus: Cytotoxicity against human LNCAP cells after 72 hrs by XTT assay. Format: functional, cell-based. To be noted: 24 h, in the assay text read “after 24 hrs” for “after 72 hrs”. The essentials:
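Prostate cancer cells in RPMI-1640 with 10% FBS, 37 °C, 5% CO2, grown to 70–80% confluence and treated at 0.1–100 µM for 24, 48 and 72 h. XTT labeling for 4 h at 37 °C, absorbance 450 nm (reference 650 nm) against control wells. IC50 derived from the mean of eight wells; taxol and cisplatin served as positive controls.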
(Tetrazolium dyes change colour on reduction, which living cells bring about.)

In a further test the test system is DU-145. The test can be described thus: Cytotoxicity against human DU145 cells after 72 hrs by XTT assay. Format: functional, cell-based. To be noted: DU-145, 24 h, in the assay text read “after 24 hrs” for “after 72 hrs”.

Consider `C=C1C=C(C(CCCCCCCCCCCCCCCCCCC)OC)C(=O)O1` (centres undefined) [TENUIFOLIDE B], for which the IC50 in the test on LNCaP is 22.2 µM; in the test on DU-145 it was 246 µM.

Turning to `COc1ccc2c(c1)CC=C(CO)c1cc3c(cc1-2)OCO3` [TENUIFOLIN], the results for the IC50 with LNCaP and with DU-145 were 223 µM and > 500 µM, respectively.
